The results in this text go back to ChEMBL document CHEMBL1153876, “Synthesis of some N-substituted nitroimidazole derivatives as potential antioxidant and antifungal agents” (2009).

Converted amounts (≈) assume the structure as drawn.

The nature of assay [1]: Antioxidant activity assessed as inhibition of Fe2+-induced lipid peroxidation after 15 to 60 mins by TBARS assay relative to control. The arrangement: concentration or dose not given beside the values. The assay is classed as functional. In short, it runs like this: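 Substrate: egg yolk lipoprotein suspension, made by homogenising yolk with an equal volume of phosphate buffer pH 7.4. Compounds were added as 10^-3 mol/mL solution, with 0.7% FeSO4·7H2O to start non-enzymatic peroxidation, at 37 °C. Controls were Fe only and a blank with neither Fe nor compound; tocopheryl acetate was the reference. The supernatant was heated with acidic thiobarbituric acid at 95 °C for 1 h, extracted into n-butanol–pyridine 15:1, and read by optical density.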

For another assay, the system named is Sydowia polyspora. Kind of assay: Antifungal activity against Sclerophoma pityophila after 12 days. Particulars: for EC50: Sydowia polyspora, 288 h, read-out: ED50 (the source's name). Format: functional. In short, it runs like this: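 Agar dilution on S. pityophila S 231: nine concentrations in geometric progression, 25 to 5000 ppm, in malt agar (1.5% agar, 4% malt extract), 90 mm dishes, three replicate plates each. Centrally inoculated with 5-mm disc from submargin of 10-day-old culture; 22 ± 1 °C, dark, up to 12 days. Growth rate versus compound-free plates gives ED50/ED100; non-growing inocula transferred to fresh agar to assess viability (LD).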

Turning to `Cc1ccccc1Nc1ncn(CC(=O)c2ccc(Cl)cc2)c1[N+](=O)[O-]`, the Activity in assay [1] is -35.3%. As for `CC(=O)Cn1c(C)nc(N2CCOCC2)c1[N+](=O)[O-]`, in assay [1], the Activity was found to be 23.1%.

As to `O=C(Cn1cnc([N+](=O)[O-])c1[N+](=O)[O-])c1ccccc1`, in assay [1], the Activity was 34.5%. The same measure, in the same setting: next, `CC(=O)Cn1c(C)nc(Nc2ccccc2)c1[N+](=O)[O-]`: 15.1%; `O=C(Cn1cnc(N2CCCC2)c1[N+](=O)[O-])c1ccccc1`: 44.2%; `O=C(Cn1cnc(N2CCOCC2)c1[N+](=O)[O-])c1ccc(Cl)cc1`: 21%. Same read-out and setting: next, `Cc1nc(N2CCOCC2)c([N+](=O)[O-])n1CC(=O)c1ccc(Cl)cc1`: 30.1%; `CN1CCN(c2ncn(CC(O)CCl)c2[N+](=O)[O-])CC1` (configuration not stated): 39.1%.

Turning to `Cc1ccccc1Nc1ncn(CC(=O)c2ccccc2)c1[N+](=O)[O-]`, in assay [1], the Activity came out at 1.2%.

Consider `Cc1nc([N+](=O)[O-])c([N+](=O)[O-])n1CC(=O)c1ccccc1`, for which the Activity in assay [1] is 26.4%. As for `O=[N+]([O-])c1c(N2CCOCC2)ncn1CC(O)CCl` (configuration not stated), the Activity in assay [1] came out at 51.6%.

On to `Cc1nc([N+](=O)[O-])c([N+](=O)[O-])n1CC(=O)c1ccc(Cl)cc1`, for which, in the assay on Sydowia polyspora, the ED100 is on record as over 5000 ppm, the LD is on record as under 5000 ppm and the EC50 came out at 500 µg/mL (≈ 1540 µM). Besides, in assay [1], the Activity was determined as 57.6%.

For `Cc1nc(N2CCCC2)c([N+](=O)[O-])n1CC(=O)c1ccc(Cl)cc1`, in the assay on Sydowia polyspora, the ED100 is over 5000 ppm, the LD was under 5000 ppm and the EC50 is over 5000 µg/mL. For the same compound, the Activity in assay [1] was found to be 20.8%. The corresponding values for `Cc1nc(N2CCCCC2)c([N+](=O)[O-])n1CC(=O)c1ccc(Cl)cc1` are under 25 ppm, under 5000 ppm, under 25 µg/mL and 36.9%. `Cc1nc(N2CCCC2)c([N+](=O)[O-])n1CC(=O)c1ccccc1`: the Activity in assay [1] came to 45.2%. In the case of `Cc1nc(N2CCCCC2)c([N+](=O)[O-])n1CC(=O)c1ccccc1`, in the assay with Sydowia polyspora, the ED100 is reported as over 5000 ppm, the LD is on record as under 5000 ppm and the EC50 is over 5000 µg/mL. In assay [1], the Activity is 48.6%. Take `Cc1nc(N2CCN(C)CC2)c([N+](=O)[O-])n1CC(=O)c1ccc(Cl)cc1`: the Activity in assay [1] amounted to 37.1%. Take `Cc1nc(N2CCN(C)CC2)c([N+](=O)[O-])n1CC(=O)c1ccccc1`: the Activity in assay [1] was determined as 13%.

As for `O=C(Cn1cnc([N+](=O)[O-])c1[N+](=O)[O-])c1ccc(Cl)cc1`, in the assay with Sydowia polyspora, the ED100 was over 5000 ppm, the LD is recorded as under 5000 ppm and the EC50 is 1000 µg/mL (≈ 3220 µM). The Activity in assay [1] is 60%.

Regarding `O=C(Cn1cnc(N2CCOCC2)c1[N+](=O)[O-])c1ccccc1`, in the assay on Sydowia polyspora, the ED100 is under 25 ppm, the LD is recorded as under 5000 ppm and the EC50 is under 25 µg/mL. Further, the Activity in assay [1] was 56.3%. As to `Cc1nc(N2CCOCC2)c([N+](=O)[O-])n1CC(=O)c1ccccc1`, the Activity in assay [1] worked out at 39.9%. Still for that read-out and setting: as for `CC(=O)Oc1c(C)c(C)c2c(c1C)CCC(C)(CCC[C@H](C)CCC[C@H](C)CCCC(C)C)O2` (some centres not stated), the figure is 17.8%.

For `Cc1ccccc1Nc1nc(C)n(CC(=O)c2ccc(Cl)cc2)c1[N+](=O)[O-]`, the Activity in assay [1] is 12.2%.

In the case of `Cc1ccccc1Nc1nc(C)n(CC(=O)c2ccccc2)c1[N+](=O)[O-]`, the Activity in assay [1] is -354%.
